{
  "source": "ChEMBL document CHEMBL4706532",
  "about": "“New Seco-DSP derivatives as potent chemosensitizers” (Eur J Med Chem, 2020)",
  "key": {"[1]": {"tested_on": "HUVEC", "test": "Cytotoxicity against human HUVEC cells assessed as reduction in cell viability at 10 uM incubated for 48 hrs by MTT assay", "format": "cell-based", "in_short": "(§1)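 Cells plated at 3~5 × 10^3 per well and allowed 24 h before exposure to compound or DMSO (negative control) for 48 h. MTT was added for 4 h, formazan dissolved in DMSO and absorbance read at 490 nm. Inhibition was calculated relative to DMSO and blank.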"}, "[2]": {"test": "Cytotoxicity against human HOSEC cells assessed as reduction in cell viability at 10 uM incubated for 48 hrs by MTT assay", "format": "cell-based", "conditions": "hose", "in_short": "as §1, with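 “h. A2780/T and KB-VIN were grown in DMEM/F12 with 10% FBS, and HUVEC, HOSEC and T29 in RPMI-1640 with 10% FBS, all at 37 °C under 5% CO₂.” for “h.”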"}, "[3]": {"test": "Cytotoxicity against human T29 cells assessed as reduction in cell viability at 10 uM incubated for 48 hrs by MTT assay", "format": "cell-based", "conditions": "t29, 48 h", "in_short": "as §1, with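 “h. A2780/T and KB-VIN were grown in DMEM/F12 with 10% FBS, and HUVEC, HOSEC and T29 in RPMI-1640 with 10% FBS, all at 37 °C under 5% CO₂.” for “h.”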"}, "[4]": {"tested_on": "A2780/Taxol", "test": "Cytotoxicity against human A2780T cells assessed as reduction in cell viability at 10 uM incubated for 48 hrs by MTT assay", "format": "cell-based", "in_short": "as §1, with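 “h. A2780/T and KB-VIN were grown in DMEM/F12 with 10% FBS, and HUVEC, HOSEC and T29 in RPMI-1640 with 10% FBS, all at 37 °C under 5% CO₂.” for “h.”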"}, "[5]": {"test": "Reversal of multidrug resistance activity in P-gp overexpressing human A2780T cells assessed as potentiation of PTX-induced cytotoxicity by measuring reversal ratio at 10 uM incubated for 48 hrs in presence of paclitaxel by MTT assay", "format": "functional, A2780/Taxol", "in_short": "(§2)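 Resistant cells were plated at 3~5 × 10^3 per well, given 24 h, then co-treated with test compound plus a range of anticancer drug concentrations (PTX for A2780/T, VCR for KB-VIN, cisplatin for A2780/CDDP) or DMSO for 48 h. Read-out was by MTT, 4 h at 37 °C, with absorbance at 490 nm. Reversal ratio = IC50 (drug alone) / IC50 (drug with compound).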"}, "[6]": {"test": "Reversal of multidrug resistance activity in P-gp overexpressing human KB-VIN cells assessed as potentiation of VCR-induced cytotoxicity by measuring reversal ratio at 10 uM incubated for 48 hrs in presence of VCR by MTT assay", "format": "functional", "in_short": "as §2"}, "[7]": {"test": "Reversal of multidrug resistance activity in human A2780/CDDP cells assessed as potentiation of CDDP-induced cytotoxicity by measuring reversal ratio at 10 uM incubated for 48 hrs in presence of CDDP by MTT assay", "format": "functional", "in_short": "as §2"}, "[8]": {"tested_on": "A2780/Taxol", "test": "Increase in P-gp expression in human A2780T cells at 10 uM incubated for 48 hrs by western blot analysis", "format": "functional, cell-based", "in_short": "(§3)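 A2780/T cells (about 5×10^5 per well) were allowed 24 h, then treated with compound at 10 µM for 48 h at 37 °C. Cells were lysed in RIPA buffer with 1 mM PMSF. Lysates (20 µg protein) were run on 12% SDS-PAGE and transferred to PVDF. Blots were blocked in 3% BSA and probed overnight at 4 °C with anti-P-gp or GAPDH antibody (1:1000), then with HRP secondary (1:10000) for 1 h. Detection was by ECL with densitometry.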"}, "[9]": {"tested_on": "A2780T", "test": "Inhibition of P-gp mediated multidrug resistance activity in human A2780T cells assessed as increase in intracellular DOX accumulation at 10 uM incubated for 4 hrs in presence of doxorubicin by flow cytometry", "format": "cell-based", "in_short": "(§4)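 A2780/T cells were seeded at about 5×10^5 per well and left 24 h. […] Cells were washed three times with ice-cold PBS and resuspended in cold PBS. DOX autofluorescence was measured by flow cytometry and by fluorescence/confocal microscopy. Data are given as mean ± SD.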"}, "[10]": {"organism": "Homo sapiens", "test": "Stimulation of human membrane P-gp ATPase activity at 0.5 mM using MgATP as substrate preincubated with enzyme for 5 mins followed by substrate addition and measured after 120 mins by ADP-Glo luminescence assay relative to control", "format": "cell membranes", "conditions": "time 125.0 min", "in_short": "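Reactions were started with 10 μL of 25 mM MgATP and run 120 min at 37 °C. ATP detection reagent was then added, and luminescence was read after about 20 min at room temperature (P-gp-Glo). Results are mean ± SD of three independent experiments.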"}, "[11]": {"test": "Cytotoxicity against human KB-VIN cells assessed as reduction in cell viability at 10 uM incubated for 48 hrs by MTT assay", "format": "cell-based", "in_short": "as §1, with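 “h. A2780/T and KB-VIN were grown in DMEM/F12 with 10% FBS, and HUVEC, HOSEC and T29 in RPMI-1640 with 10% FBS, all at 37 °C under 5% CO₂.” for “h.”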"}, "[12]": {"test": "Reversal of multidrug resistance activity in P-gp overexpressing human A2780T cells assessed as potentiation of PTX-induced cytotoxicity by measuring reversal ratio at 1 uM incubated for 48 hrs in presence of paclitaxel by MTT assay", "format": "functional, A2780/Taxol", "in_short": "as §2"}, "[13]": {"tested_on": "A2780/Taxol", "test": "Decrease in P-gp expression in human A2780T cells at 10 uM incubated for 48 hrs by western blot analysis", "format": "functional, cell-based", "in_short": "as §3"}, "[14]": {"tested_on": "A2780T", "test": "Inhibition of P-gp mediated multidrug resistance activity in human A2780T cells assessed as increase in intracellular DOX accumulation at 10 uM incubated for 4 hrs in presence of doxorubicin by fluorescence microsocopy", "format": "cell-based", "in_short": "as §4"}, "[15]": {"test": "Reversal of multidrug resistance activity in P-gp overexpressing human A2780T cells assessed as potentiation of PTX-induced cytotoxicity by measuring reversal ratio at 200 nM incubated for 48 hrs in presence of paclitaxel by MTT assay"}},
  "note": "Active and inactive are the calls of the source. The rule behind the calls is not given here.",
  "data": [
    {"molecule": "CCOc1ccc2c(=O)cc(CC)oc2c1COC(=O)/C=C/c1ccccc1", "values": [
      {"measurement": "Activity", "setting": "[1]", "result": "Non-Toxic"},
      {"measurement": "Activity", "setting": "[2]", "result": "Non-Toxic"},
      {"measurement": "Activity", "setting": "[3]", "result": "Non-Toxic"},
      {"measurement": "Activity", "setting": "[4]", "result": "Non-Toxic"},
      {"measurement": "Ratio", "setting": "[5]", "result": 503},
      {"measurement": "Ratio", "setting": "[6]", "result": 633},
      {"measurement": "Ratio", "setting": "[7]", "result": 0.92},
      {"measurement": "Activity", "setting": "[8]", "result": "inactive"},
      {"measurement": "inhibition", "setting": "[9]", "result": "Active"},
      {"measurement": "fold change (FC)", "setting": "[10]", "result": 1.2},
      {"measurement": "Activity", "setting": "[11]", "result": "Non-Toxic"},
      {"measurement": "Ratio", "setting": "[12]", "result": 4.24},
      {"measurement": "inhibition", "setting": "[13]", "result": "inactive"},
      {"measurement": "inhibition", "setting": "[14]", "result": "Active"},
      {"measurement": "Ratio", "setting": "[15]", "result": 1.05}
    ]},
    {"molecule": "CCOc1ccc2c(=O)cc(CC)oc2c1COC(=O)/C=C/c1ccc(OC)cc1", "values": [
      {"measurement": "Activity", "setting": "[1]", "result": "Non-Toxic"},
      {"measurement": "Activity", "setting": "[2]", "result": "Non-Toxic"},
      {"measurement": "Activity", "setting": "[3]", "result": "Non-Toxic"},
      {"measurement": "Activity", "setting": "[4]", "result": "Toxic"},
      {"measurement": "Ratio", "setting": "[5]", "result": ">1471"},
      {"measurement": "Ratio", "setting": "[6]", "result": 299},
      {"measurement": "Ratio", "setting": "[7]", "result": 0.88},
      {"measurement": "Activity", "setting": "[8]", "result": "inactive"},
      {"measurement": "inhibition", "setting": "[9]", "result": "Active"},
      {"measurement": "fold change (FC)", "setting": "[10]", "result": 1.2},
      {"measurement": "Activity", "setting": "[11]", "result": "Non-Toxic"},
      {"measurement": "Ratio", "setting": "[12]", "result": 128},
      {"measurement": "inhibition", "setting": "[13]", "result": "inactive"},
      {"measurement": "inhibition", "setting": "[14]", "result": "Active"},
      {"measurement": "Ratio", "setting": "[15]", "result": 1.05}
    ]},
    {"molecule": "COc1ccc(CCN(C)CCCC(C#N)(c2ccc(OC)c(OC)c2)C(C)C)cc1OC", "note": "(configuration not stated)", "values": [
      {"measurement": "inhibition", "setting": "[9]", "result": "Active"},
      {"measurement": "fold change (FC)", "setting": "[10]", "result": 1.8},
      {"measurement": "inhibition", "setting": "[14]", "result": "Active"}
    ]},
    {"molecule": "CCOc1ccc2c(=O)cc(CC)oc2c1COC(=O)Cc1cc(OC)c(OC)c(OC)c1", "values": [
      {"measurement": "Activity", "setting": "[1]", "result": "Non-Toxic"},
      {"measurement": "Activity", "setting": "[2]", "result": "Non-Toxic"},
      {"measurement": "Activity", "setting": "[3]", "result": "Non-Toxic"},
      {"measurement": "Activity", "setting": "[4]", "result": "Non-Toxic"},
      {"measurement": "Ratio", "setting": "[5]", "result": 677},
      {"measurement": "Ratio", "setting": "[6]", "result": 628},
      {"measurement": "Ratio", "setting": "[7]", "result": 0.97},
      {"measurement": "Activity", "setting": "[8]", "result": "inactive"},
      {"measurement": "inhibition", "setting": "[9]", "result": "Active"},
      {"measurement": "fold change (FC)", "setting": "[10]", "result": 1.2},
      {"measurement": "Activity", "setting": "[11]", "result": "Non-Toxic"},
      {"measurement": "Ratio", "setting": "[12]", "result": 4.13},
      {"measurement": "inhibition", "setting": "[13]", "result": "inactive"},
      {"measurement": "inhibition", "setting": "[14]", "result": "Active"},
      {"measurement": "Ratio", "setting": "[15]", "result": 1.05}
    ]},
    {"molecule": "CCc1cc(=O)c2ccc(OC(C)C)c(COC(=O)Cc3cc(OC)c(OC)c(OC)c3)c2o1", "values": [
      {"measurement": "Activity", "setting": "[1]", "result": "Non-Toxic"},
      {"measurement": "Activity", "setting": "[2]", "result": "Non-Toxic"},
      {"measurement": "Activity", "setting": "[3]", "result": "Non-Toxic"},
      {"measurement": "Activity", "setting": "[4]", "result": "Non-Toxic"},
      {"measurement": "Ratio", "setting": "[5]", "result": 576},
      {"measurement": "Ratio", "setting": "[6]", "result": 604},
      {"measurement": "Activity", "setting": "[8]", "result": "inactive"},
      {"measurement": "inhibition", "setting": "[9]", "result": "Active"},
      {"measurement": "fold change (FC)", "setting": "[10]", "result": 1.2},
      {"measurement": "Activity", "setting": "[11]", "result": "Non-Toxic"},
      {"measurement": "Ratio", "setting": "[12]", "result": 3.97},
      {"measurement": "inhibition", "setting": "[13]", "result": "inactive"},
      {"measurement": "inhibition", "setting": "[14]", "result": "Active"},
      {"measurement": "Ratio", "setting": "[15]", "result": 1.05}
    ]}
  ]
}
